The values that follow come from the EternaBench riboswitch data.

The test system of this data set is MS2 coat protein. Description: apparent Kd, MS2 coat protein; higher = weaker binding; RNA-MaP array; FMN 200 µM where present. The method in brief:
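Apparent Kd: the median of filtered binding-curve fits from single clusters. Designs were transcribed on Illumina sequencing-chip clusters by stalled E. coli RNA polymerase and titrated with SNAP-549-labelled MS2 coat protein from 0.7 or 1.5 nM, doubling to 3 µM, in 100 mM Tris-HCl pH 7.5, 80 mM KCl, 4 mM MgCl2, BSA, DTT, yeast tRNA and Tween-20. Each series ran without and then with constant ligand, and green signal was normalised to red-channel RNA signal and control-cluster median Fmax.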

[1] abbreviates: designed as: OFF switch for flavin mononucleotide, no ligand.
[2] abbreviates: ligand present: flavin mononucleotide, designed as: OFF switch for flavin mononucleotide.
The mark [3] stands for this setting: designed as: ON switch for flavin mononucleotide, no ligand.
Where [4] appears, read: ligand present: flavin mononucleotide, designed as: ON switch for flavin mononucleotide.

For the sequence “UCAUUUCUGAAAGGAUAUUAAUUCAUGACGAUACAUGAGGAUCACCCAUGUUAAGAAGGUUCAAAUACAAAUAAUGCAUUGUUC”, the “apparent Kd” value by setting is: under setting [1], 13.2 nM; under setting [2], 11.1 nM.
The matching figures for “UAAUUUUUGACAGGAUAUCCAUGUACAUGAGGAUCACCCAUGUAAAAGGGUAGCCUCAUCGGGCAGGAGAAGGGUCGAUAGGCG”: 249 nM and 134 nM.
In the case of “UUUAUGUCAGGAUAUGAGUAGUAGAACAAUAGUACUACUACUCAGAAGGGACAUGAGGAUCACCCAUGUGCCUC”, the “apparent Kd” value stood at 35.2 nM under setting [1] and 291 nM under setting [2].
As for “UGUAUGUAGGAGAAGGAGGACUUCAUGAGGAUCACCCAUGUGUUAGGACUUAGGAUAUCUGACGACAUGAGGAUCACCCAUGUG”, the “apparent Kd” value reads like this: under setting [3], 537 nM; under setting [4], 355 nM.
Consider “UUAUUAAGUGUGAGGAUAUGCUGGUCCUUGGAUCAGCAGAAGGCACAUGAGGAUCACCCAUGUACUUUAUAAAU”, for which the “apparent Kd” value by setting is: under setting [1], 15.7 nM; under setting [2], 46.6 nM.
In the case of “AUACGUGAGAAGGAUAUCACUCGCCAGAGGCGAUGAGAAGGUUUCACAUGAGGAUCACCCAUGUGCUCUUCUAG”, the “apparent Kd” value runs as follows: under setting [1], 32 nM; under setting [2], 75.1 nM.
The matching figures for “AGCACGAAAGUGCAACGAUGUACGAGAAGGACAUGAGGAUCACCCAUGUCGCUGUAACAGCACAUGUAGGAUAUCGUACAUCGA”: 12.9 nM and 15.2 nM.
Take “GCGCGAAGCUAGGAUAUGGGAGCCGAAAGGCUCCCAGAAGGAGCCACAUGAGGAUCACCCAUGUGGUGAUCCUG”: the “apparent Kd” value is 18.6 nM under setting [1] and 38.6 nM under setting [2].
For the sequence “GAGUGGUAGAGAGGAUAUGCAUUGUUAUUAAAUGCAGAAGGUUUUAACAUGAGGAUCACCCAUGUAGGACUAUUCCUGUGUUUC”, the “apparent Kd” value was 15.5 nM under setting [3] and 13.6 nM under setting [4].
The matching figures for “CGUGACGACAUAGGAUAUUGAUACAUGAGGAUCACCCAUGUCACCCAUUUAUCUCUAAGUGUUGACAAGAAGGAUGUGGUCACG”: 10.1 nM and 9.33 nM.
As for “AUUUCCAGAGGAUAUGCGAGGGUGUACCUCUAACAGCGCAAACAUGAGGAUCACCCAUGUAGAAGGCUGAUCAU”, the “apparent Kd” value was found to be 56.5 nM under setting [1] and 54.8 nM under setting [2].
“AACUAACAUGAGGAUCACCCAUGUCAGGAUAUGCAUCAAUCAAUCAAUCAAUCAAUCAGCAGAAGGGACACUAC”: the “apparent Kd” value was determined as 16.8 nM under setting [1] and 19.4 nM under setting [2].
For the sequence “CCUCGUUGGGAGGAUAUCCUUUUGGUUGGAGGAGGAGAAGGCUCGACAUGAGGAUCACCCAUGUGGGAUUUCCC”, the “apparent Kd” value is 62.4 nM under setting [1] and 194 nM under setting [2].
In the case of “AAUGCACAUGAGGAUCACCCAUGUAAGACAAAGACAGGAUAUGGGCCGCAUGGCUCUGGCCCAGAAGGGUCAGUCG”, the “apparent Kd” value by setting is: under setting [3], 25 nM; under setting [4], 18.6 nM.
In the case of “GCCGAUUAAGUCAGGAUAUACCUAUGGAUACAUAGGUAGAAGGGACAUGAGGAUCACCCAUGUUCCUCUACGGC”, the “apparent Kd” value reads like this: under setting [1], 12.9 nM; under setting [2], 25.8 nM.
Take “GGGUCGUCAGGAUAUACAUGAGGAUCACCCAUGUGACCACACUUACCUAUCGCUCGCUGUAGAAGGGAUGAUGA”: the “apparent Kd” value runs as follows: under setting [1], 30.3 nM; under setting [2], 27.1 nM.
The matching figures for “GCCUAAAGUGAGGAUAUCUAGCGCGUAAAGGCAGGAGAAGGUGCAACAUGAGGAUCACCCAUGUAGGCUGUCUA”: 19.5 nM and 20 nM.
For “AAAUUUAACGAAGGAUAUGGAUACAUGAGGAUCACCCAUGUAUAUUUUGUGAUCUUGUAAAAGUACCAGAAGGUCGUAUACAUA”, the “apparent Kd” value was found to be 85.7 nM under setting [1] and 208 nM under setting [2].
As to “GUGUACAGAGGAUAUACUGGAGCAUGGAAACAUGCAACCUCACAUGAGGAUCACCCAUGUAGAAGGCUGUACAC”, the “apparent Kd” value runs as follows: under setting [1], 334 nM; under setting [2], 28.2 nM.
With “AGCAAGCGAGGAUAUGCUCGGGUUGCUUGUCGAGAGGAUACACAUGAGGAUCACCCAUGUAGAAGGUGUAUAAA”, the “apparent Kd” value under setting [1] was 37.7 nM and the “apparent Kd” value under setting [2] is 28.4 nM.
As for “GGAUGCCGCUCAGGAUAUGUGGGUUGUCUAGUAUCUAGAUUCCACAUGAGGAUCACCCAUGUAACACAGAAGGGAGAUGGUGAU”, the “apparent Kd” value reads like this: under setting [3], 526 nM; under setting [4], 23.2 nM.
Take “UGUGUGUGACAGGAUAUGCAGGUUAUGAGACGGGUAGAAGGGUCUACAUGAGGAUCACCCAUGUGGCCGGUUGG”: the “apparent Kd” value under setting [1] came out at 18 nM and the “apparent Kd” value under setting [2] is 16.9 nM.
In the case of “AACAGCUCGUCAGGAUAUAUUUUCUUUUUAUGUAUUUAUGUACAUGAGGAUCACCCAUGUUGUUUGUAGAAGGGACGAGCUGAA”, the “apparent Kd” value is, setting by setting: under setting [1], 20.1 nM; under setting [2], 16.7 nM.
Turning to “CAGCGAAAGUAGAAGGCAGUACUGAUACAGUACUGAGGAUAUACAUGAGGAUCACCCAUGUACUUCAGCUGGAAAUAAAUAAAA”, the “apparent Kd” value came to 5.59 nM under setting [1] and 6.32 nM under setting [2].
For the sequence “CGUGACGACAUAGGAUAUUGAUACAUGAGGAUCACCCAUGUCAACCAUUUAUCUCAAAUUGUUGACAAGAAGGAUGUGGUCACG”, the “apparent Kd” value under setting [3] is 263 nM and the “apparent Kd” value under setting [4] is 13.6 nM.
For “GAACGUGACAUGAGGAUCACCCAUGUUGCCUGAGCCAGGUCGUAGGAUAUCCUGAUGAUUAAUUUGGAGAAGGGCGACUGGGAA”, the “apparent Kd” value was 34.4 nM under setting [3] and 14.3 nM under setting [4].
As to “AUUAUAUAGGUAGGAUAUAGAAUAUUAUUUUAACAUGAGGAUCACCCAUGUAACCUUAUGUGUAGCUAGAAGGACCAUUUAUUA”, the “apparent Kd” value under setting [1] came out at 78 nM and the “apparent Kd” value under setting [2] worked out at 154 nM.
On to “UUAUGAGAGCAGGAUAUCUUAUAUUUUUAUUAAAGAGAAGGGCUCACAUGAGGAUCACCCAUGUGGUCCUAGAU”, for which the “apparent Kd” value under setting [1] amounted to 55.9 nM and the “apparent Kd” value under setting [2] was determined as 598 nM.
Take “AAAAAAAAAACGCAGGAUAUCCAAAAAAAAACAUGAGGAUCACCCAUGUAAAAAAAAAAAAAAUGGGAGAAGGGUGAAAAAAAAAA”: the “apparent Kd” value under setting [3] was 114 nM and the “apparent Kd” value under setting [4] is 51 nM.
For the sequence “AUAAUGCGAGGAUAUACAUGAGGAUCACCCAUGUAAUUCAAUCGGAGAGCCACAUUACGUAGAAGGUGCAUUAA”, the “apparent Kd” value is, setting by setting: under setting [1], 17 nM; under setting [2], 23 nM.
For the sequence “AAUAUGAGCUGGUUUAAACUCAAAACAUGAGGAUCACCCAUGUAGGAUAUCAGCACGAUAAGUGCUGAGAAGGACAUCCAGCUC”, the “apparent Kd” value reads like this: under setting [1], 14.2 nM; under setting [2], 16.5 nM.
The matching figures for “GUAGUGUAGUGAGGAUAUACGAGAUCGAUAGAUCGGCGAUCCAAUAAUACAUGAGGAUCACCCAUGUAGAAGGCACUUCACUAC”: 7.26 nM and 98.8 nM.
Take “CGGGAAGUCGUAGGAUAUGGUGAUGUACAUGAGGAUCACCCAUGUCCGUCUUCUCUCACAAGAUGCCAGAAGGACGACUUCCGG”: the “apparent Kd” value amounted to 766 nM under setting [3] and 103 nM under setting [4].
As for “UUAAAUAGUGUGAGGAUAUGCUGGUCCUUGGAUCAGCAGAAGGCACAUGAGGAUCACCCAUGUAGUUAAUUUUA”, the “apparent Kd” value stood at 39.9 nM under setting [1] and 253 nM under setting [2].
Consider “ACUAGAUGCGUGAAAUAACACAUGAGGAUCACCCAUGUGACGCAGGAUAUAACCAGAUCAGAAAGUUAGAAGGGUGAGCACGCA”, for which the “apparent Kd” value turned out to be 60.8 nM under setting [3] and 31.8 nM under setting [4].
For “UUAAUUAUACAAGGAUAUCUAAUGGACUUACGACAAACAUGAGGAUCACCCAUGUAAAUAUAUAAAGAGAAGGUGUAUUUUCAG”, the “apparent Kd” value reads like this: under setting [3], 73.5 nM; under setting [4], 41.5 nM.
